Values after ≈ are worked out from the molar mass of the structure shown. Active and inactive are the calls of the source.
Key:
[1] = Induction of hemolysis in New Zealand white rabbit RBC after 1 hr; format: cell-based, Oryctolagus cuniculus, Erythrocyte; settings: New Zealand white, red blood cells (RBC)
How it was run: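 Fresh red blood cells isolated from New Zealand white rabbits. Lysis measured over a compound concentration series; HC50 taken as the concentration lysing 50% of RBCs.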

[2] = Selectivity index, ratio of HC50 for induction of hemolysis in New Zealand white rabbit RBC to MIC for Bacillus cereus ATCC 11778
[3] = Selectivity index, ratio of HC50 for induction of hemolysis in New Zealand white rabbit RBC to MIC for Staphylococcus aureus DM09809R
Staphylococcus aureus [4] = assay: Antimicrobial activity against methicillin resistant Staphylococcus aureus DM09809R by broth macrodilution method; format: functional
How it was run: (§1)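 Broth macrodilution MIC in Mueller Hinton broth following CLSI guidelines. Inoculum was prepared by direct colony suspension from an 18−20 h tryptic soy agar plate.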

Staphylococcus aureus [5] = assay: Antimicrobial activity against methicillin resistant Staphylococcus aureus DM21455 by broth macrodilution method; format: functional; how it was run: as §1
Bacillus cereus = assay: Antimicrobial activity against Bacillus cereus ATCC 11778 by broth macrodilution method; format: functional
How it was run: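 CLSI broth macrodilution in Mueller Hinton broth. Inoculum was made by direct colony suspension from colonies on an 18−20 h tryptic soy agar plate. The value is the MIC.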

Staphylococcus aureus [6] = assay: Antimicrobial activity against Staphylococcus aureus DM4001 by broth macrodilution method; format: functional; how it was run: as §1
Staphylococcus aureus [7] = assay: Antimicrobial activity against Staphylococcus aureus ATCC 29213 infected in mouse cornea infection model assessed as reduction in viable bacterial count at 0.02% solution applied topically 5 times/day dosed 1 day after infection relative to control; format: functional
How it was run: (§2)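 Mouse cornea given three superficial 1 mm scratches on one eye under ketamine/xylazine, then 10 μL of S. aureus ATCC 29213 suspension (1 × 10^8 CFU/mL in USP phosphate buffer) applied topically. Treated topically 5 times/day from day 1 postinfection; PBS negative control; 4 mice/group killed on days 1, 2 and 3. Corneas homogenized in 0.9% NaCl with 0.25% BSA, plated in duplicate on TSA (48 h, 35 °C); log10 CFU/cornea.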

[8] = Selectivity index, ratio of HC50 for induction of hemolysis in New Zealand white rabbit RBC to MIC for Staphylococcus aureus DM21455
[9] = Selectivity index, ratio of HC50 for induction of hemolysis in New Zealand white rabbit RBC to MIC for Staphylococcus aureus DM4001
Staphylococcus aureus [10] = assay: Antimicrobial activity against methicillin sensitive Staphylococcus aureus isolates by broth macrodilution method; format: functional
Streptococcus = assay: Antimicrobial activity against Streptococcus isolates by broth macrodilution method; format: functional
Mus musculus [11] = assay: Toxicity in C57BL6 mouse eye assessed as effect on corneal clarity at 3 mg/ml applied topically 5 times/day for 4 days by slit lamp biomicroscopy; format: organism-based, Cornea; settings: in vivo, topical_or_ocular, 96 h
How it was run: (§3)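 Three healthy wild-type C57BL6 mice (6−8 weeks) per treatment received 0.5, 1 or 3 mg/mL compound in 10 mM PBS. Applied topically to the eye 5 times/day for 4 days. Corneal clarity checked daily through day 4 by slit-lamp biomicroscopy; histological sections also inspected.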

Staphylococcus aureus [12] = assay: Antimicrobial activity against methicillin resistant Staphylococcus aureus DM21455 in absence of 4% BSA by broth macrodilution method; format: functional; how it was run: as §1
Staphylococcus aureus [13] = assay: Antimicrobial activity against methicillin resistant Staphylococcus aureus isolates by broth macrodilution method; format: functional
Staphylococcus aureus [14] = assay: Antimicrobial activity against epidemic methicillin resistant Staphylococcus aureus isolates by broth macrodilution method; format: functional
Staphylococcus aureus [15] = assay: Antimicrobial activity against vancomycin-intermediate sensitive Staphylococcus aureus isolates by broth macrodilution method; format: functional
Mus musculus [16] = assay: Toxicity in C57BL6 mouse eye assessed as effect on wound closure at 3 mg/ml applied topically 5 times/day for 4 days by slit lamp biomicroscopy; format: organism-based; settings: in vivo, topical_or_ocular, 96 h
Listeria monocytogenes = assay: Antimicrobial activity against Listeria monocytogenes isolates by broth macrodilution method; format: functional
[17] = Retention time of the compound; format: physicochemical
How it was run: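 Reverse-phase HPLC of 20 μL injections of a 10 μg/mL sample at 1 mL/min. Gradient: 5−55% ACN over 5 min, then 55−95% over 15 min.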

Corynebacterium jeikeium = assay: Antimicrobial activity against Corynebacterium jeikeium isolates by broth macrodilution method; format: functional
Staphylococcus aureus [18] = assay: Antimicrobial activity against multidrug resistant Staphylococcus aureus isolates by broth macrodilution method; format: functional
Lipid bilayer [19] = assay: Induction of vesicle leakage in DOPE/DOPG large unilamellar vesicles assessed as calcein release at 1/64 compound to lipid ratio by fluorescence assay; format: functional
How it was run: (§4)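 100 nm LUVs (DOPE/DOPG 75/25 or DOPC) made by film hydration in 80 mM calcein, 50 mM HEPES, 100 mM NaCl, 0.3 mM EDTA, pH 7.4. Then 7 freeze–thaw cycles, 15 extrusions and Sephadex G-50 clean-up. Compound added from DMF (<0.2%) at 50 μM final phospholipid. Fluorescence read at ex 490/em 520 nm for 30 min; 0.1% Triton X-100 set 100% lysis; three independent experiments.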

Staphylococcus aureus [20] = assay: Antimicrobial activity against Staphylococcus aureus ATCC 29213 by broth macrodilution method; format: functional; how it was run: as §1
Enterococcus [21] = assay: Antimicrobial activity against vancomycin-resistant Enterococcus isolates by broth macrodilution method; format: functional
Mus musculus [22] = assay: Toxicity in C57BL6 mouse eye assessed as inflammatory response at 3 mg/ml applied topically 5 times/day for 4 days by slit lamp biomicroscopy; format: organism-based; settings: in vivo, topical_or_ocular, 96 h; how it was run: as §3
Mus musculus [23] = assay: Toxicity in C57BL6 mouse eye assessed as induction of toxicity related clinical signs at 3 mg/ml applied topically 5 times/day for 4 days; format: organism-based; settings: in vivo, topical_or_ocular, 96 h; how it was run: as §3
Lipid bilayer [24] = assay: Induction of vesicle leakage in DOPE/DOPG large unilamellar vesicles assessed as calcein release at 1/32 compound to lipid ratio by fluorescence assay; format: functional; how it was run: as §4
Staphylococcus aureus [25] = assay: Antimicrobial activity against Staphylococcus aureus ATCC 29213 in absence of 4% BSA by broth macrodilution method; format: functional; how it was run: as §1
Staphylococcus aureus [26] = assay: Antimicrobial activity against Staphylococcus aureus ATCC 29213 infected in mouse cornea infection model assessed as reduction in viable bacterial count at 0.3% solution applied topically 5 times/day dosed 1 day after infection relative to control; format: functional; how it was run: as §2
Lipid bilayer [27] = assay: Induction of vesicle leakage in DOPE/DOPG large unilamellar vesicles assessed as calcein release at 1/16 compound to lipid ratio by fluorescence assay; format: functional; how it was run: as §4
Enterococcus [28] = assay: Antimicrobial activity against vancomycin-sensitive Enterococcus isolates by broth macrodilution method; format: functional
Staphylococcus aureus [29] = assay: Antimicrobial activity against methicillin resistant Staphylococcus aureus DM21455 in presence of 4% BSA by broth macrodilution method; format: functional
How it was run: (§5)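 MIC by CLSI broth macrodilution in Mueller Hinton broth, with BSA added to the bacterial suspension at a final 4% w/v. Inoculum was made by direct colony suspension from an 18−20 h tryptic soy agar plate.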

Staphylococcus aureus [30] = assay: Antimicrobial activity against Staphylococcus aureus ATCC 29213 at 0.5 times MIC measured after 17 passages by multistep passage drug resistance selection study relative to wild type Staphylococcus aureus ATCC 29213 before passage; format: functional
How it was run: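 Multipassage selection in S. aureus ATCC29213 across an eight-concentration dilution series. Growth was read after 20−22 h. Bacteria growing at 0.5 × MIC were repassaged into a fresh series, 17 passages in total. Resistance was defined as a more than 4-fold rise over the initial MIC.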

[31] = tested on: Staphylococcus epidermidis; assay: Antimicrobial activity against Staphylococcus epidermidis isolates by broth macrodilution method; format: functional
Lipid bilayer [32] = assay: Induction of vesicle leakage in DOPC large unilamellar vesicles assessed as calcein release at 1/16 compound to lipid ratio by fluorescence assay; format: functional; how it was run: as §4
Lipid bilayer [33] = assay: Induction of vesicle leakage in DOPC large unilamellar vesicles assessed as calcein release at 1/64 compound to lipid ratio by fluorescence assay
Staphylococcus aureus [34] = assay: Antimicrobial activity against teicoplanin intermediate resistant Staphylococcus aureus isolates by broth macrodilution method; format: functional
Staphylococcus aureus [35] = assay: Antimicrobial activity against Staphylococcus aureus ATCC 29213 in presence of 4% BSA by broth macrodilution method; format: functional; how it was run: as §5

## CCN(CC)CCCCOc1cc2oc3cc(OCCCCN(CC)CC)c(OC)c(CC=C(C)C)c3c(=O)c2c(O)c1CC=C(C)C
[1]
  HC50 at 1 h: 20 µg/mL
[2]
  Selectivity Index: 7
[3]
  Selectivity Index: 7
Staphylococcus aureus [4]
  MIC: 2 µg/mL (≈ 3.01 µM)
Staphylococcus aureus [5]
  MIC: 0.5 µg/mL (≈ 0.752 µM)
Bacillus cereus
  MIC: 3 µg/mL (≈ 4.51 µM)
Staphylococcus aureus [6]
  MIC: 2 µg/mL (≈ 3.01 µM)
Staphylococcus aureus [7]
  Ratio: <1
[8]
  Selectivity Index: 7
[9]
  Selectivity Index: 7

## COC(=O)C(CCCNC(=N)N)NC(=O)C(CCCNC(=N)N)NC(=O)COc1cc2oc3cc(OCC(=O)NC(CCCNC(=N)N)C(=O)NC(CCCNC(=N)N)C(=O)OC)c(OC)c(CC=C(C)C)c3c(=O)c2c(O)c1CC=C(C)C (stereo not drawn)
[1]
  HC50 at 1 h: 277 µg/mL
[2]
  Selectivity Index: 92
Staphylococcus aureus [10]
  MIC: 2 µg/mL (≈ 1.7 µM)
Streptococcus
  MIC: 2 µg/mL (≈ 1.7 µM)
Mus musculus [11]
  Activity: Non-toxic
Staphylococcus aureus [12]
  MIC: 1.56 µg/mL (≈ 1.32 µM)
[3]
  Selectivity Index: 92
Staphylococcus aureus [13]
  MIC: 2 µg/mL (≈ 1.7 µM)
Staphylococcus aureus [14]
  MIC: 2 µg/mL (≈ 1.7 µM)
Staphylococcus aureus [15]
  MIC: 2 µg/mL (≈ 1.7 µM)
Staphylococcus aureus [4]
  MIC: 3 µg/mL (≈ 2.54 µM)
Mus musculus [16]
  Activity: Non-toxic
Staphylococcus aureus [5]
  MIC: 2 µg/mL (≈ 1.7 µM)
Listeria monocytogenes
  MIC: 2 µg/mL (≈ 1.7 µM)
[17]
  Retention_time: 6.49 min
Corynebacterium jeikeium
  MIC: 2 µg/mL (≈ 1.7 µM)
Staphylococcus aureus [18]
  MIC: 2 µg/mL (≈ 1.7 µM)
Lipid bilayer [19]
  Activity: 24.6%
Staphylococcus aureus [20]
  MIC: 2 µg/mL (≈ 1.7 µM)
Enterococcus [21]
  MIC: 1 µg/mL (≈ 0.848 µM)
Mus musculus [22]
  Activity: Non-toxic
Mus musculus [23]
  Activity: Non-toxic
Bacillus cereus
  MIC: 3 µg/mL (≈ 2.54 µM)
Staphylococcus aureus [6]
  MIC: 0.5 µg/mL (≈ 0.424 µM)
Lipid bilayer [24]
  Activity: 67.9%
Staphylococcus aureus [25]
  MIC: 3.12 µg/mL (≈ 2.65 µM)
[8]
  Selectivity Index: 92
Staphylococcus aureus [26]
  inhibition (INH): 99.9%
Lipid bilayer [27]
  Activity: 99.2%
Enterococcus [28]
  MIC: 2 µg/mL (≈ 1.7 µM)
Staphylococcus aureus [29]
  MIC: 12.5 µg/mL
Staphylococcus aureus [30]
  Activity: Active
[31]
  MIC: 2 µg/mL (≈ 1.7 µM)
Lipid bilayer [32]
  Activity: < 15%
Lipid bilayer [33]
  Activity: < 15%
Staphylococcus aureus [34]
  MIC: 2 µg/mL (≈ 1.7 µM)
Staphylococcus aureus [35]
  MIC: 12.5 µg/mL
[9]
  Selectivity Index: 92
